Assay results from ChEMBL document CHEMBL1255409, “In vitro activity of ceftaroline against 623 diverse strains of anaerobic bacteria” (2010).
Values after ≈ are worked out from the molar mass of the structure shown.

How the values were obtained:
Phocaeicola vulgatus = test: Antimicrobial activity against Bacteroides vulgatus under anaerobic conditions after 44 hrs by CLSI-M11-47 protocol based agar dilution method; format: functional
Method in brief: (§1)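 Reference agar dilution per CLSI M11-A7 with plates made on test day. Clinical isolates were stored at −70°C in 20% skim milk, subcultured twice, and 48-h cell paste was suspended in brucella broth to 0.5 McFarland. About 10^5 CFU/spot was applied with a Steers replicator. Plates were incubated 44 h at 37°C anaerobically. MIC was the lowest concentration giving complete inhibition or marked growth reduction versus the drug-free control.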

[Clostridium] innocuum = Antimicrobial activity against Clostridium […] under anaerobic conditions after 44 hrs by CLSI-M11-47 protocol based agar dilution method; format: functional; method in brief: as §1
Fusobacterium mortiferum = test: Antimicrobial activity against Fusobacterium mortiferum under anaerobic conditions after 44 hrs by CLSI-M11-47 protocol based agar dilution method; format: functional; method in brief: as §1
Parvimonas micra = test: Antimicrobial activity against Parvimonas micra under anaerobic conditions after 44 hrs by CLSI-M11-47 protocol based agar dilution method; format: functional
Method in brief: (§2)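 Clinical isolates were stored at −70°C in 20% skim milk and identified phenotypically or by partial 16S rRNA sequencing. Each strain was subcultured twice from frozen stock. Cell paste from 48-h cultures was suspended in brucella broth to a 0.5 McFarland standard. About 10^5 CFU per spot were applied by Steers replicator to agar dilution plates prepared on the day of testing. Plates were incubated 44 h at 37°C in an anaerobic chamber. MIC was taken as the lowest concentration giving complete inhibition or marked reduction of growth versus the drug-free control.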

Fusobacterium nucleatum = test: Antimicrobial activity against Fusobacterium nucleatum under anaerobic conditions after 44 hrs by CLSI-M11-47 protocol based agar dilution method; format: functional; method in brief: as §2
[1] = tested on: Actinomyces neuii subsp. anitratus; test: Antimicrobial activity against Actinomyces neuii subsp. anitratus under anaerobic conditions after 44 hrs by CLSI-M11-47 protocol based agar dilution method; format: functional, Winkia neuii subsp. anitrata; details: Winkia neuii; method in brief: as §1
[2] = tested on: Peptostreptococcus anaerobius; test: Antimicrobial activity against Peptostreptococcus anaerobius under anaerobic conditions after 44 hrs by CLSI-M11-47 protocol based agar dilution method; format: functional; method in brief: as §2
Prevotella denticola = test: Antimicrobial activity against Prevotella denticola under anaerobic conditions after 44 hrs by CLSI-M11-47 protocol based agar dilution method; format: functional; method in brief: as §2
[3] = tested on: Lacticaseibacillus rhamnosus; test: Antimicrobial activity against Lactobacillus rhamnosus under anaerobic conditions after 44 hrs by CLSI-M11-47 protocol based agar dilution method; format: functional; method in brief: as §2
Eubacterium contortum = test: Antimicrobial activity against Eubacterium contortum under anaerobic conditions after 44 hrs by CLSI-M11-47 protocol based agar dilution method; format: functional; details: Faecalicatena contorta; method in brief: as §1
[4] = tested on: Clostridium celerecrescens; test: Antimicrobial activity against Clostridium celerecrescens under anaerobic conditions after 44 hrs by CLSI-M11-47 protocol based agar dilution method; format: functional; details: Lacrimispora celerecrescens; method in brief: as §1
[5] = tested on: Clostridium paraputrificum; test: Antimicrobial activity against Clostridium paraputrificum under anaerobic conditions after 44 hrs by CLSI-M11-47 protocol based agar dilution method; format: functional; method in brief: as §1
Anaerococcus octavius = test: Antimicrobial activity against Anaerococcus octavius under anaerobic conditions after 44 hrs by CLSI-M11-47 protocol based agar dilution method; format: functional; method in brief: as §1
Clostridium cadaveris = test: Antimicrobial activity against Clostridium cadaveris under anaerobic conditions after 44 hrs by CLSI-M11-47 protocol based agar dilution method; format: functional; method in brief: as §1
Slackia exigua = test: Antimicrobial activity against Slackia exigua under anaerobic conditions after 44 hrs by CLSI-M11-47 protocol based agar dilution method; format: functional; method in brief: as §2
Prevotella nanceiensis = test: Antimicrobial activity against Prevotella nanceiensis under anaerobic conditions after 44 hrs by CLSI-M11-47 protocol based agar dilution method; format: functional; details: Hoylesella nanceiensis; method in brief: as §2
Clostridium hylemonae = test: Antimicrobial activity against Clostridium hylemonae under anaerobic conditions after 44 hrs by CLSI-M11-47 protocol based agar dilution method; format: functional; method in brief: as §1
Lacrimispora sphenoides = test: Antimicrobial activity against Clostridium sphenoides under anaerobic conditions after 44 hrs by CLSI-M11-47 protocol based agar dilution method; format: functional; method in brief: as §1
Prevotella bivia = test: Antimicrobial activity against Prevotella bivia under anaerobic conditions after 44 hrs by CLSI-M11-47 protocol based agar dilution method; format: functional; method in brief: as §2
Anaerococcus tetradius = test: Antimicrobial activity against Anaerococcus tetradius under anaerobic conditions after 44 hrs by CLSI-M11-47 protocol based agar dilution method; format: functional; method in brief: as §1
Bacteroides uniformis = test: Antimicrobial activity against Bacteroides uniformis under anaerobic conditions after 44 hrs by CLSI-M11-47 protocol based agar dilution method; format: functional; method in brief: as §1
Prevotella oris = test: Antimicrobial activity against Prevotella oris under anaerobic conditions after 44 hrs by CLSI-M11-47 protocol based agar dilution method; format: functional; details: Segatella oris; method in brief: as §2
Prevotella buccae = test: Antimicrobial activity against Prevotella buccae under anaerobic conditions after 44 hrs by CLSI-M11-47 protocol based agar dilution method; format: functional; details: Segatella buccae; method in brief: as §2
[6] = tested on: Paeniclostridium sordellii; test: Antimicrobial activity against Clostridium sordellii under anaerobic conditions after 44 hrs by CLSI-M11-47 protocol based agar dilution method; format: functional; details: Paraclostridium sordellii; method in brief: as §1
Gemella morbillorum = test: Antimicrobial activity against Gemella morbillorum under anaerobic conditions after 44 hrs by CLSI-M11-47 protocol based agar dilution method; format: functional; method in brief: as §2
Solobacterium moorei = test: Antimicrobial activity against Solobacterium moorei under anaerobic conditions after 44 hrs by CLSI-M11-47 protocol based agar dilution method; format: functional; method in brief: as §2
Eubacterium saburreum = test: Antimicrobial activity against Eubacterium saburreum under anaerobic conditions after 44 hrs by CLSI-M11-47 protocol based agar dilution method; format: functional; details: Lachnoanaerobaculum saburreum; method in brief: as §1
Porphyromonas somerae = test: Antimicrobial activity against Porphyromonas somerae under anaerobic conditions after 44 hrs by CLSI-M11-47 protocol based agar dilution method; format: functional; method in brief: as §2
Hoylesella loescheii = test: Antimicrobial activity against Prevotella loescheii under anaerobic conditions after 44 hrs by CLSI-M11-47 protocol based agar dilution method; format: functional; method in brief: as §2
[7] = tested on: Parabacteroides distasonis; test: Antimicrobial activity against Bacteroides distasonis under anaerobic conditions after 44 hrs by CLSI-M11-47 protocol based agar dilution method; format: functional; method in brief: as §1
Cutibacterium acnes = test: Antimicrobial activity against Propionibacterium acnes under anaerobic conditions after 44 hrs by CLSI-M11-47 protocol based agar dilution method; format: functional; method in brief: as §2
Bacteroides fragilis = test: Antimicrobial activity against Bacteroides fragilis spp. under anaerobic conditions after 44 hrs by CLSI-M11-47 protocol based agar dilution method; format: functional; method in brief: as §1

CCO/N=C(\C(=O)N[C@@H]1C(=O)N2C(C(=O)[O-])=C(Sc3nc(-c4cc[n+](C)cc4)cs3)CS[C@H]12)c1nsc(NP(=O)(O)O)n1 [CEFTAROLINE FOSAMIL]
MIC50 (Phocaeicola vulgatus): 64 µg/mL (≈ 93.5 µM) | MIC90 (Phocaeicola vulgatus): > 64 µg/mL | MIC50 ([Clostridium] innocuum): 1 µg/mL (≈ 1.46 µM) | MIC90 ([Clostridium] innocuum): 2 µg/mL (≈ 2.92 µM) | MIC50 (Fusobacterium mortiferum): 8 µg/mL (≈ 11.7 µM) | MIC90 (Fusobacterium mortiferum): 32 µg/mL (≈ 46.7 µM) | MIC50 (Parvimonas micra): 0.06 µg/mL (≈ 0.0876 µM) | MIC90 (Parvimonas micra): 0.25 µg/mL (≈ 0.365 µM) | MIC50 (Fusobacterium nucleatum): ≤ 0.08 µg/mL | MIC90 (Fusobacterium nucleatum): 0.125 µg/mL (≈ 0.183 µM) | MIC50 [1]: 0.015 µg/mL (≈ 0.0219 µM) | MIC90 [1]: 0.25 µg/mL (≈ 0.365 µM) | MIC50 [2]: 0.5 µg/mL (≈ 0.73 µM) | MIC90 [2]: 4 µg/mL (≈ 5.84 µM) | MIC50 (Prevotella denticola): 2 µg/mL (≈ 2.92 µM) | MIC90 (Prevotella denticola): 32 µg/mL (≈ 46.7 µM) | MIC50 [3]: 0.5 µg/mL (≈ 0.73 µM) | MIC90 [3]: 1 µg/mL (≈ 1.46 µM) | MIC50 (Eubacterium contortum): 0.125 µg/mL (≈ 0.183 µM) | MIC90 (Eubacterium contortum): 0.25 µg/mL (≈ 0.365 µM) | MIC50 [4]: 0.5 µg/mL (≈ 0.73 µM) | MIC90 [4]: 16 µg/mL (≈ 23.4 µM) | MIC50 [5]: 0.5 µg/mL (≈ 0.73 µM) | MIC90 [5]: 16 µg/mL (≈ 23.4 µM) | MIC50 (Anaerococcus octavius): 0.06 µg/mL (≈ 0.0876 µM) | MIC90 (Anaerococcus octavius): 1 µg/mL (≈ 1.46 µM) | MIC50 (Clostridium cadaveris): 0.5 µg/mL (≈ 0.73 µM) | MIC90 (Clostridium cadaveris): 16 µg/mL (≈ 23.4 µM) | MIC50 (Slackia exigua): 0.125 µg/mL (≈ 0.183 µM) | MIC90 (Slackia exigua): 0.25 µg/mL (≈ 0.365 µM) | MIC50 (Prevotella nanceiensis): 2 µg/mL (≈ 2.92 µM) | MIC90 (Prevotella nanceiensis): 32 µg/mL (≈ 46.7 µM) | MIC50 (Clostridium hylemonae): 0.5 µg/mL (≈ 0.73 µM) | MIC90 (Clostridium hylemonae): 16 µg/mL (≈ 23.4 µM) | MIC50 (Lacrimispora sphenoides): 0.5 µg/mL (≈ 0.73 µM) | MIC90 (Lacrimispora sphenoides): 16 µg/mL (≈ 23.4 µM) | MIC50 (Prevotella bivia): 2 µg/mL (≈ 2.92 µM) | MIC90 (Prevotella bivia): 64 µg/mL (≈ 93.5 µM) | MIC50 (Anaerococcus tetradius): 0.03 µg/mL (≈ 0.0438 µM) | MIC90 (Anaerococcus tetradius): 0.125 µg/mL (≈ 0.183 µM) | MIC50 (Bacteroides uniformis): 64 µg/mL (≈ 93.5 µM) | MIC90 (Bacteroides uniformis): > 64 µg/mL | MIC50 (Prevotella oris): 2 µg/mL (≈ 2.92 µM) | MIC90 (Prevotella oris): 32 µg/mL (≈ 46.7 µM) | MIC50 (Prevotella buccae): 0.5 µg/mL (≈ 0.73 µM) | MIC90 (Prevotella buccae): 64 µg/mL (≈ 93.5 µM) | MIC50 [6]: 0.5 µg/mL (≈ 0.73 µM) | MIC90 [6]: 16 µg/mL (≈ 23.4 µM) | MIC50 (Gemella morbillorum): 0.06 µg/mL (≈ 0.0876 µM) | MIC90 (Gemella morbillorum): 1 µg/mL (≈ 1.46 µM) | MIC50 (Solobacterium moorei): 0.125 µg/mL (≈ 0.183 µM) | MIC90 (Solobacterium moorei): 0.25 µg/mL (≈ 0.365 µM) | MIC50 (Eubacterium saburreum): 0.125 µg/mL (≈ 0.183 µM) | MIC90 (Eubacterium saburreum): 0.25 µg/mL (≈ 0.365 µM) | MIC50 (Porphyromonas somerae): 0.015 µg/mL (≈ 0.0219 µM) | MIC90 (Porphyromonas somerae): > 16 µg/mL | MIC50 (Hoylesella loescheii): 2 µg/mL (≈ 2.92 µM) | MIC90 (Hoylesella loescheii): 32 µg/mL (≈ 46.7 µM) | MIC50 [7]: 64 µg/mL (≈ 93.5 µM) | MIC90 [7]: > 64 µg/mL | MIC50 (Cutibacterium acnes): ≤ 0.008 µg/mL | MIC90 (Cutibacterium acnes): 0.06 µg/mL (≈ 0.0876 µM) | MIC50 (Bacteroides fragilis): 64 µg/mL (≈ 93.5 µM) | MIC90 (Bacteroides fragilis): > 64 µg/mL
